The values that follow come from ChEMBL document CHEMBL3826914, “Selective photodepletion of malignant T cells in extracorporeal photopheresis with selenorhodamine photosensitizers” (Bioorg Med Chem, 2016).

The subject of the first series is ABCB1. Put plainly: Passive permeability in dog MDCK2-MDR1 cells expressing ABCB1 at 5 uM after 30 mins in presence of compound 15 by LC-MS/MS analysis. The class given is ADME, cell-based, Canis lupus familiaris, MDCK-II. To be noted: MDCK-MDR1, with compound 15 (concentration not stated), read-out: permeability. In short, it runs like this:
(§1)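 MDR1-transfected MDCKII cells (passage 16–42) were seeded at 50,000 cells cm^-2 on Transwell filters and used on day 6. Monolayers were rinsed in DPBS with 10^-2 M HEPES, pH 7.4, at 37 °C. They were preincubated 30 min in 4.3 mg/mL BSA/DPBSH with or without 5×10^-6 M P-gp inhibitor. 5 μM dye was added apically or basolaterally and samples taken after 1 h at 37 °C with nutation. Quantitation was by LC-MS/MS; P_passive is the mean of P_AB and P_BA under full inhibition. Mean ± SD.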
For the molecule `C[N+]1=c2cc3c(cc2C(C)(C)CC1)=C(c1ccc(C(=S)N2CCCCC2)s1)c1cc2c4c(c1[Se]3)CCCN4CCC2.[Cl-]`, the Papp at 0.5 h, 5 µM was less than 0.1 ×10⁻⁶ cm/s.

The test system of the next series is HuT78. The series is described as follows: Phototoxicity in GFP expressing human HUT78 cells co-cultured with human PBMC cells assessed as cell survival at 7.5 x 10^-8 M preincubated 20 mins in photosensitizer media followed by growth in photosensitizer-free media for 30 mins measured 18 hrs after exposure to 5 J/cm2 irradiation by FACS analysis. The format is functional. The note with it: HuT78, light or radiation study, read-out: Survival. In short, it runs like this: (§2)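 Non-stimulated PBMCs from healthy donors (Ficoll-separated) were mixed 5:1 with GFP-transfected, sorted (>98%) HUT-78 cells. Cells took up 7.5×10^-8 M photosensitizer for 20 min, then spent 30 min in dye-free medium. They were exposed to 5 J cm^-2 light (600 nm LED) with rotation at 180 rpm. Survival was gated by FACS (GFP, CD3, CD4, CD8) 18 h later versus non-irradiated controls. Triplicate; mean ± SEM.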
In general terms: A flow cytometer gives signals particle by particle.
Regarding `C[N+]1=c2cc3c(cc2C(C)(C)CC1)=C(c1ccc(C(=S)N2CCCCC2)s1)c1cc2c4c(c1[Se]3)CCCN4CCC2.[Cl-]`, the viability at 0.075 µM worked out at 0.7%.

System in another series: not listed separately
Put plainly: Drug uptake in SEB-stimulated human CD25 positive cells assessed as mean fluorescence intensity at 5 x 10^-8 M preincubated for 20 mins followed by growth in photosensitizer-free media for 30 mins by flow cytometric analysis relative to control. The note with it: 0.5 h, 0.05 µM.
For `C[N+]1=c2cc3c(cc2C(C)(C)CC1)=C(c1ccc(C(=S)N2CCCCC2)s1)c1cc2c4c(c1[Se]3)CCCN4CCC2.[Cl-]`, the Flu intensity is given as 43300 a.u.

System in another series: not listed separately
Put plainly: N-octanol/water partition coefficient, logP of the compound at 23 degC after 1 hr by HPLC based shake flask method. The class given is physicochemical.
Conditions: not given
The method, boiled down: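 Shake-flask method using 1-octanol: 3–5 min of mixing, then 1 h settling. Equilibration and measurement were at 23 °C, in triplicate.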
Usually logP stands for a log measure of how a compound divides between an organic and an aqueous phase. Read a high logP as higher lipophilicity. Regarding `C[N+]1=c2cc3c(cc2C(C)(C)CC1)=C(c1ccc(C(=S)N2CCCCC2)s1)c1cc2c4c(c1[Se]3)CCCN4CCC2.[Cl-]`, the log partition coefficient (logP) is listed as 3.78.

System in another series: not listed separately
The series is described as follows: Drug extrusion in SEB-stimulated human CD25 positive cells assessed as change in mean fluorescence intensity at 5 x 10^-8 M preincubated for 20 mins followed by growth in photosensitizer-free media for 30 mins by flow cytometric analysis relative to control. The note with it: 0.5 h, 0.05 µM.
In the case of `C[N+]1=c2cc3c(cc2C(C)(C)CC1)=C(c1ccc(C(=S)N2CCCCC2)s1)c1cc2c4c(c1[Se]3)CCCN4CCC2.[Cl-]`, the Activity is given as 22%.

The subject of a further series is ABCB1. The series is described as follows: Permeability from basolateral to apical side in dog MDCK2-MDR1 cells expressing ABCB1 at 5 uM after 30 mins in absence of compound 15 by LC-MS/MS analysis. The class given is ADME, cell-based, Canis lupus familiaris, MDCK-II. The note with it: MDCK-MDR1, read-out: permeability. The method, boiled down:
as §1
With `C[N+]1=c2cc3c(cc2C(C)(C)CC1)=C(c1ccc(C(=S)N2CCCCC2)s1)c1cc2c4c(c1[Se]3)CCCN4CCC2.[Cl-]`, the Papp B→A at 0.5 h, 5 µM came to 0.88 ×10⁻⁶ cm/s.

System in another series: not listed separately
The series is described as follows: Drug uptake in SEB-stimulated human CD25 negative cells assessed as mean fluorescence intensity at 5 x 10^-8 M preincubated for 20 mins followed by growth in photosensitizer-free media for 30 mins by flow cytometric analysis relative to control. The note with it: 0.5 h, 0.05 µM.
On to `C[N+]1=c2cc3c(cc2C(C)(C)CC1)=C(c1ccc(C(=S)N2CCCCC2)s1)c1cc2c4c(c1[Se]3)CCCN4CCC2.[Cl-]`, for which the Flu intensity is recorded as 14100 a.u.

The subject of the next series is ABCB1. Put plainly: Permeability from apical to basolateral side in dog MDCK2-MDR1 cells expressing ABCB1 at 5 uM after 30 mins in absence of compound 15 by LC-MS/MS analysis. The note with it: MDCK-MDR1, read-out: permeability. The class given is ADME, cell-based, Canis lupus familiaris, MDCK-II. In short, it runs like this: as §1
For `C[N+]1=c2cc3c(cc2C(C)(C)CC1)=C(c1ccc(C(=S)N2CCCCC2)s1)c1cc2c4c(c1[Se]3)CCCN4CCC2.[Cl-]`, the Papp A→B at 0.5 h, 5 µM was determined as 0.044 ×10⁻⁶ cm/s.

Another series has as its system ABCB1. The series is described as follows: Permeability from apical to basolateral side in dog MDCK2-MDR1 cells expressing ABCB1 at 5 uM after 30 mins in presence of compound 15 by LC-MS/MS analysis. The note with it: MDCK-MDR1, with compound 15 (concentration not stated), read-out: permeability. The format is ADME, cell-based, Canis lupus familiaris, MDCK-II. The method, boiled down: as §1
On to `C[N+]1=c2cc3c(cc2C(C)(C)CC1)=C(c1ccc(C(=S)N2CCCCC2)s1)c1cc2c4c(c1[Se]3)CCCN4CCC2.[Cl-]`, for which the Papp A→B at 0.5 h, 5 µM was found to be 0.046 ×10⁻⁶ cm/s.

System in another series: not listed separately
The series is described as follows: Drug extrusion in human CD8 positive cells assessed as change in mean fluorescence intensity at 5 x 10^-8 M preincubated for 20 mins followed by growth in photosensitizer-free media for 30 mins by flow cytometric analysis relative to control. The class given is cell-based. The note with it: 0.5 h, 0.05 µM.
In the case of `C[N+]1=c2cc3c(cc2C(C)(C)CC1)=C(c1ccc(C(=S)N2CCCCC2)s1)c1cc2c4c(c1[Se]3)CCCN4CCC2.[Cl-]`, the Activity amounted to 51%.

System in another series: not listed separately
Put plainly: Drug extrusion in SEB-stimulated human CD25 positive cells assessed as mean fluorescence intensity at 5 x 10^-8 M preincubated for 20 mins followed by growth in photosensitizer-free media for 30 mins by flow cytometric analysis relative to control. The note with it: 0.5 h, 0.05 µM.
As to `C[N+]1=c2cc3c(cc2C(C)(C)CC1)=C(c1ccc(C(=S)N2CCCCC2)s1)c1cc2c4c(c1[Se]3)CCCN4CCC2.[Cl-]`, the Flu intensity came out at 33800 a.u.

System in another series: not listed separately
The series is described as follows: Phototoxicity human CD3 positive cells co-cultured with GFP expressing human HUT78 cells assessed as cell survival at 7.5 x 10^-8 M preincubated 20 mins in photosensitizer media followed by growth in photosensitizer-free media for 30 mins measured 18 hrs after exposure to 5 J/cm2 irradiation by FACS analysis. The class given is cell-based. To be noted: read-out: Survival. The method, boiled down: as §2
`C[N+]1=c2cc3c(cc2C(C)(C)CC1)=C(c1ccc(C(=S)N2CCCCC2)s1)c1cc2c4c(c1[Se]3)CCCN4CCC2.[Cl-]`: the viability at 18 h, 0.075 µM was 0.4%.

A further series concerns HuT78. Put plainly: Drug uptake in GFP expressing human HUT78 cells co-cultured with non-stimulated human PBMC cells assessed as change in mean fluorescence intensity at 7.5 x 10^-8 M after 20 mins followed by growth in photosensitizer-free media for 30 mins by flow cytometric analysis relative to control. The class given is cell-based. To be noted: hut78, 0.5 h, 0.075 µM.
As for `C[N+]1=c2cc3c(cc2C(C)(C)CC1)=C(c1ccc(C(=S)N2CCCCC2)s1)c1cc2c4c(c1[Se]3)CCCN4CCC2.[Cl-]`, the Activity came out at 28.2%.

The next series concerns HuT78. The note with it: human, hut78, 0.5 h, 0.075 µM.
For `C[N+]1=c2cc3c(cc2C(C)(C)CC1)=C(c1ccc(C(=S)N2CCCCC2)s1)c1cc2c4c(c1[Se]3)CCCN4CCC2.[Cl-]`, the Flu intensity worked out at 42000 a.u.

The subject of the next series is HuT78. The note with it: human, hut78, 0.5 h, 0.075 µM. The source holds these as a separate data set.
The molecule `C[N+]1=c2cc3c(cc2C(C)(C)CC1)=C(c1ccc(C(=S)N2CCCCC2)s1)c1cc2c4c(c1[Se]3)CCCN4CCC2.[Cl-]` gave a Flu intensity of 36000 a.u.

System in a further series: not listed separately
Put plainly: Drug extrusion in human CD3 positive cells assessed as change in mean fluorescence intensity at 5 x 10^-8 M preincubated for 20 mins followed by growth in photosensitizer-free media for 30 mins by flow cytometric analysis relative to control. The format is cell-based. To be noted: 0.5 h, 0.05 µM.
`C[N+]1=c2cc3c(cc2C(C)(C)CC1)=C(c1ccc(C(=S)N2CCCCC2)s1)c1cc2c4c(c1[Se]3)CCCN4CCC2.[Cl-]`: the Activity is given as 36.8%.

System in another series: not listed separately
Put plainly: Drug extrusion in SEB-stimulated human CD25 negative cells assessed as mean fluorescence intensity at 5 x 10^-8 M preincubated for 20 mins followed by growth in photosensitizer-free media for 30 mins by flow cytometric analysis relative to control. To be noted: 0.5 h, 0.05 µM.
For `C[N+]1=c2cc3c(cc2C(C)(C)CC1)=C(c1ccc(C(=S)N2CCCCC2)s1)c1cc2c4c(c1[Se]3)CCCN4CCC2.[Cl-]`, the Flu intensity stood at 9500 a.u.

In the next series the test system is ABCB1. The series is described as follows: Permeability from basolateral to apical side in dog MDCK2-MDR1 cells expressing ABCB1 at 5 uM after 30 mins in presence of compound 15 by LC-MS/MS analysis. The format is ADME, cell-based, Canis lupus familiaris, MDCK-II. The note with it: MDCK-MDR1, with compound 15 (concentration not stated), read-out: permeability. In short, it runs like this: as §1
Turning to `C[N+]1=c2cc3c(cc2C(C)(C)CC1)=C(c1ccc(C(=S)N2CCCCC2)s1)c1cc2c4c(c1[Se]3)CCCN4CCC2.[Cl-]`, the Papp B→A at 0.5 h, 5 µM was 0.032 ×10⁻⁶ cm/s.

System in a further series: not listed separately
The series is described as follows: Drug extrusion in human CD4 positive cells assessed as change in mean fluorescence intensity at 5 x 10^-8 M preincubated for 20 mins followed by growth in photosensitizer-free media for 30 mins by flow cytometric analysis relative to control. The format is cell-based. To be noted: 0.5 h, 0.05 µM.
For `C[N+]1=c2cc3c(cc2C(C)(C)CC1)=C(c1ccc(C(=S)N2CCCCC2)s1)c1cc2c4c(c1[Se]3)CCCN4CCC2.[Cl-]`, the Activity came out at 37.7%.

System in another series: not listed separately
The series is described as follows: Drug extrusion in SEB-stimulated human CD25 negative cells assessed as change in mean fluorescence intensity at 5 x 10^-8 M preincubated for 20 mins followed by growth in photosensitizer-free media for 30 mins by flow cytometric analysis relative to control. The note with it: 0.5 h, 0.05 µM.
On to `C[N+]1=c2cc3c(cc2C(C)(C)CC1)=C(c1ccc(C(=S)N2CCCCC2)s1)c1cc2c4c(c1[Se]3)CCCN4CCC2.[Cl-]`, for which the Activity is 32.9%.
